Laboratory results reported in PMC7657661 (Biochemical Journal, 2020).
Entries after “also recorded” stand apart in the source; their conditions may differ. Like-named read-outs stand apart in the source and are kept apart here. One block for each molecule: values may come before it.

Legend:
NaCT = settings: cited from earlier work
mouse NaCT = settings: cited from earlier work
human NaCT = settings: cited from earlier work
HepG2 cells = test: Colony formation assay; type: cell-based, human; settings: 5 and 10 µM, 10 days, culture medium with 0.5 mM citrate
How it was run: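 HepG2 cells were seeded at 5000 per well in six-well plates and grown for 10 days in normal medium supplemented with 0.5 mM citrate. The medium held 0.1% DMSO alone, or the test compound at 5 or 10 µM plus 0.1% DMSO, and was renewed every other day. Cells were washed in PBS, methanol-fixed and Giemsa-stained. Colonies were photographed, then the stain was extracted and quantified against the no-inhibitor control.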

mouse NaCT/Slc13a5 = target: T1, mouse NaCT/Slc13a5 (Mus musculus, UniProt Q67BT3); test: [14C]-citrate uptake in HEK293FT cells with ectopic expression of mouse Slc13a5; type: cell-based
T1 sequence (Q67BT3 1-572): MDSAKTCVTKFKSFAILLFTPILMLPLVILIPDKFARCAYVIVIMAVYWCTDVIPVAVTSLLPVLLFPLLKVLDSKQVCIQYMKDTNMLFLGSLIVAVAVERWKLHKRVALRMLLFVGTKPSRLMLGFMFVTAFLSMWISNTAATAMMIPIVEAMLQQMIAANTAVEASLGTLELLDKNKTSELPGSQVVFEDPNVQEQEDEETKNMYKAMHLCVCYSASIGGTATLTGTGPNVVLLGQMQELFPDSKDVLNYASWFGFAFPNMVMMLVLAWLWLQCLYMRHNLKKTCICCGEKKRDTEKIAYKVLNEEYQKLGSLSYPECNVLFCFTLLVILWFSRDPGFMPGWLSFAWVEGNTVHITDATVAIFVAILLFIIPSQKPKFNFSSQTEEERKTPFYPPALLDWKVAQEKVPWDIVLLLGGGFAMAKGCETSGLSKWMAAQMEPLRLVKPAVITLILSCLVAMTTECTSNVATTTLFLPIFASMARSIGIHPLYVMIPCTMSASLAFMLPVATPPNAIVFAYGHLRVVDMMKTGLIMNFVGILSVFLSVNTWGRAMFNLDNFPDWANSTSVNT
How it was run: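 Mouse Slc13a5 was transiently expressed in HEK293FT cells (CMV plasmid, Lipofectamine-3000) and assayed 48 h after transfection in NaCl buffer pH 7.5 without LiCl. Cells got a 30 min preincubation with 10 µM test compound or 100 µM reference NaCT inhibitor, two washes and 0 or 60 min recovery. Then 2 µM [14C]-citrate uptake ran 30 min, or with inhibitor co-present only during uptake. Na+-dependent uptake was normalised to protein.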

NaCT/SLC13A5 [1] = target: T2, NaCT/SLC13A5 (Homo sapiens, UniProt Q86YT5); test: Na+-coupled [14C]-citrate uptake in HepG2 cells; type: cell-based; settings: for effect on Na+-dependent citrate uptake, compound present only during uptake: PF06761281 100 µM, BI01383298 10 µM; for maximal inhibition of citrate uptake: inhibitor present only during uptake; for reversibility of inhibition of SLC13A5: preincubation 30 min, then uptake
How it was run: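 HepG2 cells seeded at 4 × 10^5/well and assayed 48 h later. [14C]-citrate uptake measured for 30 min at 37°C in NaCl buffer pH 7.5 (Hepes/Tris), with or without 10 mM LiCl. Inhibitor either co-incubated during uptake, or preincubated 30 min and washed twice before inhibitor-free uptake. Recovery runs: 10 µM for 30 min in buffer or medium, washed, then held 0, 30 or 60 min (buffer) or 0 or 24 h (medium). Na+-free NMDG-Cl uptake subtracted; values protein-normalized (BCA).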

SLC5A8 = target: T3, SLC5A8 (Homo sapiens, UniProt Q8N695); test: [14C]-nicotinate uptake in HepG2 cells; type: cell-based; settings: 10 µM, 30 min preincubation, washed, NaCl buffer pH 7.5
T3 sequence (Q8N695 1-610): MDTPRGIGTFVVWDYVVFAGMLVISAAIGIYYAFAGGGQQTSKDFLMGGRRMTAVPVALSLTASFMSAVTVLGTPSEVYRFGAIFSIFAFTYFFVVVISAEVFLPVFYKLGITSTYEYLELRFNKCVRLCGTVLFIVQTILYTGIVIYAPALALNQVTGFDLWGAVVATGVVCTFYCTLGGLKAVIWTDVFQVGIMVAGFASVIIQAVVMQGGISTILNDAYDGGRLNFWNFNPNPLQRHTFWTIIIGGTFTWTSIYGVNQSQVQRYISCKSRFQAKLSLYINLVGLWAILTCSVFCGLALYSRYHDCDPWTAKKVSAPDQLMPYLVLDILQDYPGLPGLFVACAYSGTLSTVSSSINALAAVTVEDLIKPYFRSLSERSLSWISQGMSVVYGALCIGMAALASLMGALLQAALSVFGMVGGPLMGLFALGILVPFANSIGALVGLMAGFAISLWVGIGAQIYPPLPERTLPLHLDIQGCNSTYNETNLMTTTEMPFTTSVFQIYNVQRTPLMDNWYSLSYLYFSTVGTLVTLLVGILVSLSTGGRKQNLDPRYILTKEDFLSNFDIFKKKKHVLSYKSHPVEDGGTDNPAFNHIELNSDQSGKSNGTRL
How it was run: (§1)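 HepG2 cells, 48 h after seeding, were preincubated 30 min with 10 µM test compound and washed; substrate uptake followed without inhibitor. [14C]-nicotinate and [3H]-arginine were run in NaCl buffer pH 7.5, and [3H]-glutamine and [3H]-tryptophan in NMDG buffer pH 7.5, each for 15 min. [14C]-lactate was run in NMDG buffer pH 6 for 3 min. Uptake was normalised to protein and compared with untreated control.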

SLC7A5 = SLC7A5 (Homo sapiens, UniProt Q01650); test: [3H]-glutamine and [3H]-tryptophan uptake in HepG2 cells; type: cell-based; settings: 10 µM, 30 min preincubation, washed, NMDG buffer pH 7.5
How it was run: as §1

MCTs = test: [14C]-lactate uptake in HepG2 cells; type: cell-based, human; settings: 10 µM, 30 min preincubation, washed, NMDG pH 6
How it was run: as §1

SLC6A14 = target: T4, SLC6A14 (Homo sapiens, UniProt Q9UN76); test: [3H]-arginine uptake in HepG2 cells; type: cell-based; settings: 10 µM, 30 min preincubation, washed, NaCl buffer pH 7.5
T4 sequence (Q9UN76 1-642): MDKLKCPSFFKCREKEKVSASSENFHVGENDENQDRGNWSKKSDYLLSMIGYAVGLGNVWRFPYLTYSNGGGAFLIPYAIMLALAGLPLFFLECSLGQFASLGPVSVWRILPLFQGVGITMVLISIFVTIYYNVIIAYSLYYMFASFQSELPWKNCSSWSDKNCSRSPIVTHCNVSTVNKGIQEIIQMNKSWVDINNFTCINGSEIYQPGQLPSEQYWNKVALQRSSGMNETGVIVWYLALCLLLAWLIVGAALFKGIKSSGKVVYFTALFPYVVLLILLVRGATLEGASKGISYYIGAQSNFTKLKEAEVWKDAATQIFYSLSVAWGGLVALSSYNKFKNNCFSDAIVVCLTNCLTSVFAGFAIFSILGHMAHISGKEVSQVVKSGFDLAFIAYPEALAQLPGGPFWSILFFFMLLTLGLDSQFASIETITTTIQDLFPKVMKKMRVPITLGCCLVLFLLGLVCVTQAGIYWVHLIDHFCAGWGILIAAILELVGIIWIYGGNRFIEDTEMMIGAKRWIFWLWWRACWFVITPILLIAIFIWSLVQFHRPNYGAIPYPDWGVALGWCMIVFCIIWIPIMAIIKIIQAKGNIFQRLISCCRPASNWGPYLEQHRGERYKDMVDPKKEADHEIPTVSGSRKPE
How it was run: as §1

NaCT/SLC13A5 [2] = target: T2, NaCT/SLC13A5; test: [14C]-citrate uptake in HEK293FT cells with ectopic expression of human SLC13A5; type: cell-based
How it was run: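 Human SLC13A5 (CMV plasmid) was transiently expressed in HEK293FT cells by Lipofectamine-3000, assay 48 h post-transfection. Cells were preincubated 30 min in NaCl buffer (Hepes/Tris, pH 7.5) with the test compound (10 µM or a concentration series), washed twice, then given [14C]-citrate (2 µM) for 30 min at 37 °C without inhibitor. NMDG (Na+-free) uptake was subtracted and values normalised to protein. IC50 came from the dose-response.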

[3] = HepG2, 10 µM, 30 min preincubation, washed, NaCl buffer pH 7.5

T2 sequence (Q86YT5 whole entry): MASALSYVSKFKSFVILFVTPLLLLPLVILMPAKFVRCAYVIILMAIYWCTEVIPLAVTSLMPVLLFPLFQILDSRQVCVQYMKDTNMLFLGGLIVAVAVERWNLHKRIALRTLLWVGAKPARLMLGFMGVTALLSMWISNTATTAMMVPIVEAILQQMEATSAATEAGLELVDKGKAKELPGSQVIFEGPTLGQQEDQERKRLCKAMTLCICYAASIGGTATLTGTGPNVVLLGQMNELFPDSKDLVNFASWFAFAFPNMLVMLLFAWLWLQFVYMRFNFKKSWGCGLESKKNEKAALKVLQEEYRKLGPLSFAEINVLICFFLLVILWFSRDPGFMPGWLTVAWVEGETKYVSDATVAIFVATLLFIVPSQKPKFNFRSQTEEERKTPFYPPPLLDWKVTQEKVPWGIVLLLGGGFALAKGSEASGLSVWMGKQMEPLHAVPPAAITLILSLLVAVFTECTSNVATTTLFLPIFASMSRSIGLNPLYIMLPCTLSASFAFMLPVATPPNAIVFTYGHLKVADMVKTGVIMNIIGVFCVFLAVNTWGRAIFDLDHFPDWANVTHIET
SLC7A5, sequence (Q01650 whole entry): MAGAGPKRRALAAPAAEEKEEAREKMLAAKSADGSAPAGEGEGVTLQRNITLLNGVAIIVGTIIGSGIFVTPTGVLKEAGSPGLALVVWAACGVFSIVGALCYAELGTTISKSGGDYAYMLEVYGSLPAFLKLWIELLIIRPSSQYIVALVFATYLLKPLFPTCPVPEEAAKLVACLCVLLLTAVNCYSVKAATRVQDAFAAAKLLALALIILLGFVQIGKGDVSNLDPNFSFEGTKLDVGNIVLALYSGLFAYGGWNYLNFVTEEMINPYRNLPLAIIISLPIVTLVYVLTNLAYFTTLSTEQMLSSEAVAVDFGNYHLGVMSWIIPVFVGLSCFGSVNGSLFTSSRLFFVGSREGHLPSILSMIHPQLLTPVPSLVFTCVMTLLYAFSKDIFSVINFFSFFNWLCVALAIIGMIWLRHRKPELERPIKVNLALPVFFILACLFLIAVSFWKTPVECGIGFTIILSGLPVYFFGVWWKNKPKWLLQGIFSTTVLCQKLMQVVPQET

SMILES: CN(C)C(=N)N=C(N)N [metformin]
- effect on expression of NaCT in HepG2 cells (NaCT): suppresses the expression of NaCT

SMILES: CC(C)(C)c1ccc(CC[C@@](O)(CC(=O)O)C(=O)O)cc1 [PF-06649298]
- species selectivity (mouse and human NaCTs) (mouse NaCT): no species selectivity
- IC50 (human NaCT; read-out: IC50 for NaCT-mediated citrate uptake, human NaCT): 400 to 10000 nM

SMILES: O=C(O)CC(O)(CC(=O)O)C(=O)O [citrate]
- lower affinity of human NaCT for citrate than mouse NaCT (human NaCT; kinetic experiments under identical conditions): at least 30 fold

- preincubation time at which maximal inhibition is evident (NaCT/SLC13A5 [1]; HepG2, 10 µM inhibitor, washed, uptake without inhibitor): 30 min
- Citrate (7 µM) uptake (NaCT/SLC13A5 [1]; [3]): 88.2 ± 5.6 pmol/mg of protein/30 min
- Citrate (7 µM) uptake, % Control (NaCT/SLC13A5 [1]; [3]): 18 ± 1 % Control
- IC50 lower in presence of Li+ than in its absence (NaCT/SLC13A5 [1]; HepG2, 30 min preincubation, inhibitor also present during uptake): 2 fold
- inhibitory potency relative to PF06761281 (NaCT/SLC13A5 [1]; HepG2, BI01383298 10 µM vs PF06761281 100 µM): at least 10 times
- effect on Na+-dependent citrate uptake, compound present only during uptake (NaCT/SLC13A5 [1]; HepG2): inhibited
- maximal inhibition of citrate uptake (NaCT/SLC13A5 [1]; HepG2, absence of Li+): ~60%
- maximal inhibition of citrate uptake (NaCT/SLC13A5 [1]; HepG2, presence of Li+): ~60%
- increase in inhibitory potency with preincubation (NaCT/SLC13A5 [1]; HepG2, preincubated vs not preincubated, both in absence or presence of Li+): ~10 fold
- IC50 (NaCT/SLC13A5 [1]; IC50 for human NaCT (summary), human NaCT, HepG2 and HEK293 cells): ~100 nM
- type of inhibition of NaCT/SLC13A5 (NaCT/SLC13A5 [1]; kinetic analysis, Eadie–Hofstee plot): non-competitive
- reversibility of inhibition of SLC13A5 (NaCT/SLC13A5 [1]; washed): irreversible
- Nicotinate (8 µM) uptake (SLC5A8): 123 ± 4 pmol/mg of protein/15 min
- Nicotinate (8 µM) uptake, % Control (SLC5A8): 100 ± 3 % Control
- Glutamine (5 µM) uptake (SLC7A5): 306 ± 3 pmol/mg of protein/15 min
- Tryptophan (5 µM) uptake (SLC7A5): 76 ± 3 pmol/mg of protein/15 min
- Tryptophan (5 µM) uptake, % Control (SLC7A5): 95 ± 3 % Control
- Arginine (5 µM) uptake (SLC6A14): 935 ± 51 pmol/mg of protein/15 min
- Arginine (5 µM) uptake, % Control (SLC6A14): 101 ± 5 % Control
- IC50 (NaCT/SLC13A5 [2]): 171 ± 51 nM
- effect on human NaCT/SLC13A5 transporter activity (NaCT/SLC13A5 [2]; HEK293FT, 10 µM): complete inhibition
SMILES: O=C(NCc1ccc(F)cc1)C1CCN(S(=O)(=O)c2cc(Cl)cc(Cl)c2)CC1 [BI01383298, 1-(3,5-Dichlorophenylsulfonyl)-N-(4-fluorobenzyl)piperidine-4-carboxamide]
- effect on HepG2 cell proliferation (HepG2 cells): decreased cell proliferation; also recorded: robust inhibition of cell proliferation; also recorded: does block the proliferation
- effect on mouse NaCT/Slc13a5 (mouse NaCT/Slc13a5; 10 µM, 30 min preincubation, uptake without inhibitor): not affected; also recorded: not inhibited; also recorded: little or no inhibition
- effect on mouse NaCT (mouse NaCT; ref Structural Genomics Consortium): no effect
- Lactate (3 µM) uptake (MCTs): 137 ± 7 pmol/mg of protein/3 min
- Lactate (3 µM) uptake, % Control (MCTs): 97 ± 5 % Control
- IC50 (human NaCT; read-out: IC50 for human NaCT, ref Structural Genomics Consortium): 25 to 60 nM

- effect on activity of mouse NaCT/Slc13a5 (mouse NaCT/Slc13a5; 100 µM): able to inhibit
- inhibitory potency for mouse NaCT/Slc13a5 compared with human NaCT/SLC13A5 (mouse NaCT/Slc13a5; 100 µM): greater than for human NaCT/SLC13A5
- effect on Na+-dependent citrate uptake, compound present only during uptake (NaCT/SLC13A5 [1]; HepG2): inhibited
- reversibility of inhibition of SLC13A5 (NaCT/SLC13A5 [1]; washed): at least partly reversible
SMILES: COc1ncc(C)cc1CC[C@@](O)(CC(=O)O)C(=O)O [PF06761281, (2R)-2-Hydroxy-2-[2-(2-methoxy-5-methyl-3-pyridinyl)ethyl]succinic acid]
- increase in inhibitor potency over PF-06649298 (human NaCT; optimized derivative): ~4 fold
